Measurements: ChEMBL document CHEMBL5385958, “Psammaplin A and Its Analogs Attenuate Oxidative Stress in Neuronal Cells through Peroxisome Proliferator-Activated Receptor γ Activation” (J Nat Prod, 2024)
Activity calls are given as the source filed them. The calls are words filed in the database; no cut-off is given here.

How the values were obtained:
[1] = molecular target: T1, Peroxisome proliferator-activated receptor gamma (Homo sapiens) (UniProt P37231); assay: Activation of PPARgamma in H2O2 induced human SH-SY5Y cells assessed as increase in PPARgamma nucleus translocation incubated for 6 hrs by Western blot analysis; type: cell-based; conditions: filed as activator
T1 sequence (whole entry): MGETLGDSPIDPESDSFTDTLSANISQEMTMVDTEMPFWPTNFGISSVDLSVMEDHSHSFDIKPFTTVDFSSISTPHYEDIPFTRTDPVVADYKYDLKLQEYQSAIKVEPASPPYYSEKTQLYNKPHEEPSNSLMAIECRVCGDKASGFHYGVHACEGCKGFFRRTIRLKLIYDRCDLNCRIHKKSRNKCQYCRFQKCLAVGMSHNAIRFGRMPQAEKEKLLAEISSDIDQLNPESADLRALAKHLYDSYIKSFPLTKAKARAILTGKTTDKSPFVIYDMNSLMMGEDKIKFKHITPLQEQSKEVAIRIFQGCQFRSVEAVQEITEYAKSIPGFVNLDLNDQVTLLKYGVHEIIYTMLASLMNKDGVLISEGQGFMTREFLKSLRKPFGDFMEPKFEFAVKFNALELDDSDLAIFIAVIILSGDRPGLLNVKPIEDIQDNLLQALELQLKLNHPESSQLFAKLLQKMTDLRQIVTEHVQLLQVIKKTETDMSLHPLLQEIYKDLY
In short: (§1)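 Western blot on SH-SY5Y cells (1 × 10^6/well) treated 6 h, with or without 150 μM H2O2. Hypotonic lysis gave cytosolic fraction; nuclear extraction buffer gave nuclear fraction. 10 μg nuclear or 15 μg cytosolic protein per lane, anti-PPARγ 1:1000. Bands normalized to lamin B1 (nuclear) or actin (cytosolic); translocation expressed as nuclear/cytosolic ratio. Three replicates in duplicate.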

SH-SY5Y [2] = assay: Inhibition of mPTP opening in human SH-SY5Y cells assessed as increase in calcein fluorescence signal by flow cytometry analysis relative to control; type: cell-based; conditions: dose or concentration not given here
In short: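 mPTP assay: detached SH-SY5Y cells in PBS with 0.6 mM CaCl2 loaded with calcein-AM for 15 min at 37 °C. 0.4 mM CoCl2 plus 0.001 μM agent added for 15 min, then 1 mM TBHP for 3 min.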

SH-SY5Y [3] = assay: Antioxidant activity in human SHSY-5Y cells assessed as protection against H2O2 induced loss of cell viability at 0.01 uM incubated for 6 hrs in presence of H2O2 by MTT assay (reference value: 76 +/- 4%); type: functional
In short: (§2)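 Neuroprotection by MTT: SH-SY5Y cells (5 × 10^4/well) cotreated 6 h with agent plus 150 μM H2O2; vitamin E 25 μM as positive control. Cells washed with Locke's buffer, given 500 μg/mL MTT for 1 h at 37 °C, solubilized with 5% SDS, absorbance read at 595 nm. Saponin 1 mg/mL death control subtracted. Triplicate, three independent times.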

[4] = molecular target: T1, Peroxisome proliferator-activated receptor gamma (Homo sapiens); assay: Activation of PPARgamma in H2O2 induced human SH-SY5Y cells assessed as increase in glutathione peroxidase 1 mRNA expression incubated for 6 hrs by qPCR analysis; type: cell-based; conditions: filed as activator
In short: (§3)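 qPCR on SH-SY5Y cells (1 × 10^6/well, attached 24 h) given test agent together with 150 μM H2O2 for 6 h. Total RNA extracted, reverse transcribed with oligo-dT, amplified with SYBR Green and gene-specific primers (CAT, SOD1, GPx1). RPLP0 used as internal normalizer; ΔΔCt relative to H2O2-control calibrator. Three independent replicates in triplicate; rosiglitazone 10 μM as positive control.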

SH-SY5Y [5] = assay: Cytotoxicity against human SH-SY5Y cells assessed as reduction in cell viability at 0.001 to 1 uM incubated for 24 hrs by MTT assay; type: toxicity, cell-based; conditions: dose 0.001-1 µM
In short: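 MTT viability of SH-SY5Y cells (5 × 10^4/well) after 24 h exposure to 0.001, 0.01, 0.1 and 1 μM. 500 μg/mL MTT for 1 h at 37 °C after Locke's buffer wash; SDS solubilization; absorbance at 595 nm with 1 mg/mL saponin blank subtracted. DMSO vehicle below 0.5%. Triplicate, three independent times.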

SH-SY5Y [6] = assay: Antioxidant activity in human SH-SY5Y cells assessed as protection against H2O2 induced loss of cell viability at 0.001 uM incubated for 6 hrs in presence of H2O2 by MTT assay (reference value: 76 +/- 4%); type: functional; in short: as §2
[7] = molecular target: T1, Peroxisome proliferator-activated receptor gamma (Homo sapiens); assay: Activation of PPARgamma in human SH-SY5Y cells assessed as increase in PPARgamma nucleus translocation at 0.001 uM incubated for 6 hrs by Western blot analysis; type: cell-based; conditions: filed as activator; in short: as §1
[8] = molecular target: T1, Peroxisome proliferator-activated receptor gamma (Homo sapiens); assay: Activation of PPARgamma in human SH-SY5Y cells assessed as increase in glutathione peroxidase 1 mRNA expression incubated for 6 hrs by qPCR analysis; type: cell-based; conditions: filed as activator
In short: (§4)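 SH-SY5Y cells (1 × 10^6/well, 24 h attachment) exposed to test agent alone for 6 h. RNA extracted, cDNA made with oligo-dT primers, SYBR Green qPCR for CAT, GPx1, Nrf2 or SOD1. Expression normalized to RPLP0 and calculated by ΔΔCt against untreated control calibrator. Three independent replicates performed in triplicate; rosiglitazone 10 μM as positive control.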

SH-SY5Y [9] = assay: Antioxidant activity in human SH-SY5Y cells assessed as recovery of H2O2 decreased GSH level at 1 uM incubated for 30 min by fluorescence based microplate reader assay relative to control (reference value: 83 +/- 2%); type: functional; parameters: scale not given: the % may be the effect or the level left; conditions: 0.5 h
SH-SY5Y [10] = assay: Antioxidant activity in human SH-SY5Y cells assessed as reversal of H2O2 induced mitochondrial membrane depolarization at 0.001 uM incubated for 6 hrs by TMRM staining based microplate reader analysis (reference value: 76 +/- 2%); type: functional
In short: (§5)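 SH-SY5Y cells (5 × 10^4/well) cotreated with agent and 150 μM H2O2 for 6 h, then loaded with 1 μM TMRM for 30 min at 37 °C. Cells lysed with 50% H2O/DMSO; fluorescence read at 535/590 nm. Vitamin E 25 μM as positive control. Data expressed as percentage of untreated control cells. Triplicate, three independent times.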

SH-SY5Y [11] = assay: Inhibition of H2O2 induced ROS release in human SH-SY5Y cells at 1 uM incubated for 6 hrs by carboxy-H2DCFDA staining based assay; type: functional; parameters: scale not given: the % may be the effect or the level left
In short: (§6)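 ROS measurement: SH-SY5Y cells exposed to agent and 150 μM H2O2 for 6 h, washed with serum-free medium and loaded with 20 μM carboxy-H2DCFDA for 1 h at 37 °C, then PBS for 30 min. Fluorescence read by plate reader. Vitamin E 25 μM as positive control. Triplicate, three independent times; percentage of untreated control.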

[12] = molecular target: T1, Peroxisome proliferator-activated receptor gamma (Homo sapiens); assay: Activation of PPARgamma in human SH-SY5Y cells assessed as increase in Nrf2 mRNA expression level at 0.001 uM incubated for 6 hrs by qPCR analysis; type: cell-based; conditions: filed as activator; in short: as §4
SH-SY5Y [13] = assay: Inhibition of H2O2 induced ROS release in human SH-SY5Y cells at 0.001 uM incubated for 6 hrs by carboxy-H2DCFDA staining based assay; type: functional; parameters: scale not given: the % may be the effect or the level left; in short: as §6
SH-SY5Y [14] = assay: Inhibition of mPTP opening in human SH-SY5Y cells assessed as decrease in cyclophilin D protein expression at 0.001 uM incubated for 6 hrs by Western blot analysis; type: cell-based
In short: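 15 μg cytosolic protein run on 4–20% SDS-PAGE, probed with anti-cyclophilin antibody 1:1000, bands normalized to actin. Three replicates in duplicate; percentage of untreated or H2O2 control.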

SH-SY5Y [15] = assay: Antioxidant activity in human SH-SY5Y cells assessed as reversal of H2O2 induced mitochondrial membrane depolarization at 0.001 to 0.1 uM incubated for 6 hrs by TMRM staining based microplate reader analysis; type: functional, cell-based; conditions: dose 0.001-0.1 µM; in short: as §5
[16] = molecular target: T1, Peroxisome proliferator-activated receptor gamma (Homo sapiens); assay: Activation of PPARgamma in human SH-SY5Y cells at 1 uM incubated for 6 hrs relative to control; type: cell-based; conditions: filed as activator
In short: (§7)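 Nuclear extracts from SH-SY5Y cells (1 × 10^6/well) treated 6 h with 0.001–1 μM agent; rosiglitazone 10 μM as positive control. PPARγ DNA-binding activity measured by ELISA-type transcription factor kit. Absorbance corrected by Bradford protein content and expressed as percentage of control cells. Three independent experiments.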

[17] = molecular target: T1, Peroxisome proliferator-activated receptor gamma (Homo sapiens); assay: Activation of PPARgamma in H2O2 induced human SH-SY5Y cells assessed as increase in catalase mRNA expression level incubated for 6 hrs by qPCR analysis; type: cell-based; conditions: filed as activator; in short: as §3
SH-SY5Y [18] = assay: Antioxidant activity in human SH-SY5Y cells assessed as protection against H2O2 induced loss of cell viability at 0.001 to 0.1 uM incubated for 6 hrs in presence of H2O2 by MTT assay; type: functional, cell-based; conditions: dose 0.001-0.1 µM; in short: as §2
SH-SY5Y [19] = assay: Antioxidant activity in human SH-SY5Y cells assessed as protection against H2O2 induced loss of cell viability at 25 uM incubated for 6 hrs in presence of H2O2 by MTT assay; type: functional, cell-based; in short: as §2
SH-SY5Y [20] = assay: Inhibition of H2O2 induced ROS release in human SH-SY5Y cells at 25 uM incubated for 6 hrs by carboxy-H2DCFDA staining based assay; type: functional, cell-based; parameters: scale not given: the % may be the effect or the level left; in short: as §6
[21] = molecular target: T1, Peroxisome proliferator-activated receptor gamma (Homo sapiens); assay: Activation of PPARgamma in human SH-SY5Y cells assessed as transcription activity at 0.001 to 0.1 uM incubated for 6 hrs; type: cell-based; conditions: filed as activator, dose 0.001-0.1 µM; in short: as §7
[22] = molecular target: T1, Peroxisome proliferator-activated receptor gamma (Homo sapiens); assay: Activation of PPARgamma in human SH-SY5Y cells assessed as increase in superoxide dismutase 1 mRNA expression at 0.001 uM incubated for 6 hrs by qPCR analysis; type: cell-based; conditions: filed as activator; in short: as §4
SH-SY5Y [23] = assay: Inhibition of H2O2 induced ROS release in human SH-SY5Y cells at 0.001 to 1 uM incubated for 6 hrs by carboxy-H2DCFDA staining based assay; type: functional; parameters: scale not given: the % may be the effect or the level left; conditions: dose 0.001-1 µM; in short: as §6
SH-SY5Y [24] = assay: Antioxidant activity in human SH-SY5Y cells assessed as recovery of H2O2 decreased GSH level at 0.001 to 1 uM incubated for 30 min by fluorescence based microplate reader assay; type: functional, cell-based; conditions: dose 0.001-1 µM

| Activity [1] [%] | Activity [4] | Activity [7] [%] | Activity [8] | Activity [12] | Activity [17] | Compound | inhibition (SH-SY5Y [2]) [%] | Activity (SH-SY5Y [5]) | Activity (SH-SY5Y [9]) [%] | Activity (SH-SY5Y [11]) [%] | inhibition (SH-SY5Y [14]) | Activity (SH-SY5Y [15]) | Activity (SH-SY5Y [18]) | further results |
| --- | --- | --- | --- | --- | --- | --- | --- | --- | --- | --- | --- | --- | --- | --- |
| 139 | – | – | – | – | – | CN(CCOc1ccc(CC2SC(=O)NC2=O)cc1)c1ccccn1 (centres undefined) | – | – | – | – | – | – | – | – |
| 150 | Active | 136 | Active | Active | – | O=C(NCCSSCCNC(=O)/C(Cc1ccc(O)c(Br)c1)=N/O)/C(Cc1ccc(O)c(Br)c1)=N/O [PSAMMAPLIN A] | – | Non-Toxic | 120 | 96 | inactive | – | – | Activity (SH-SY5Y [3]): 96%; Activity (SH-SY5Y [6]): 100%; Activity (SH-SY5Y [10]): 100%; Activity (SH-SY5Y [13]): 101% |
| 177 | Active | 151 | Active | Active | Active | O=C(NCCSSCCNC(=O)/C(Cc1cc(O)c(O)c(Br)c1)=N\O)/C(Cc1ccc(O)c(Br)c1)=N\O | – | Non-Toxic | 117 | 99 | inactive | Active | Active | Activity [16]: 130% |
| – | Active | 180 | Active | Active | Active | O=C(NCCSSCCNC(=O)/C(Cc1cc(Br)c(O)c(-c2cc(C/C(=N\O)C(=O)NCCSSCCNC(=O)/C(Cc3ccc(O)c(Br)c3)=N/O)cc(Br)c2O)c1)=N/O)/C(Cc1ccc(O)c(Br)c1)=N/O [BISAPRASIN] | 92 | Non-Toxic | – | – | inactive | Active | Active | Activity [21]: Active; Activity [22]: Active; Activity (SH-SY5Y [23]): 87%; Activity (SH-SY5Y [24]): Active |

More lines, now with the values behind:

| Compound | Activity [1] [%] | Activity [4] | Activity [7] [%] | Activity [8] | Activity [12] | Activity [17] | inhibition (SH-SY5Y [2]) [%] | Activity (SH-SY5Y [5]) | Activity (SH-SY5Y [9]) [%] | Activity (SH-SY5Y [11]) [%] | inhibition (SH-SY5Y [14]) | Activity (SH-SY5Y [15]) | Activity (SH-SY5Y [18]) | further results |
| --- | --- | --- | --- | --- | --- | --- | --- | --- | --- | --- | --- | --- | --- | --- |
| CC(C)(C)OO | – | – | – | – | – | – | 54 | – | – | – | – | – | – | – |
| VITAMIN E | – | – | – | – | – | – | – | – | – | – | – | – | – | Activity (SH-SY5Y [19]): 106%; Activity (SH-SY5Y [20]): 101% |
